Data reported in ChEMBL document CHEMBL3860087, “New Broad-Spectrum Antibacterial Amphiphilic Aminoglycosides Active against Resistant Bacteria: From Neamine Derivatives to Smaller Neosamine Analogues” (J Med Chem, 2016).
In brackets after ≈: the same amount, converted by molar mass.

How the values were obtained:
Pseudomonas aeruginosa [1] = assay: Antibacterial activity against AAC6'-2A expressing Pseudomonas aeruginosa F03 by microdilution method; type: functional
Method in brief: (§1)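 Strains grown overnight at 37 °C on trypticase soy agar; MIC by broth microdilution from fresh culture in cation-adjusted Mueller–Hinton broth, starting inoculum 10^6 cells, following CLSI recommendations.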

Staphylococcus aureus [2] = assay: Antibacterial activity against healthcare-acquired methicillin-resistant Staphylococcus aureus ATCC 33592 by microdilution method; type: functional
Method in brief: (§2)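 Broth microdilution per CLSI in cation-adjusted Mueller–Hinton broth. Strains were grown overnight at 37 °C on trypticase soy agar, and a fresh culture was used. Starting inoculum was 10^6 cells.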

Acinetobacter lwoffii [3] = assay: Antibacterial activity against APH3'-VIA expressing Acinetobacter lwoffii AI.88-483 by microdilution method; type: functional; method in brief: as §1
Pseudomonas aeruginosa [4] = assay: Antibacterial activity against triABC deficient Pseudomonas aeruginosa PA406 by microdilution method; type: functional; method in brief: as §1
Staphylococcus aureus [5] = assay: Antibacterial activity against Staphylococcus aureus ATCC 25923 by microdilution method; type: functional; method in brief: as §2
Staphylococcus aureus [6] = assay: Antibacterial activity against NorA expressing Staphylococcus aureus 1 by microdilution method
Escherichia coli [7] = assay: Antibacterial activity against AAC6'-IB expressing Escherichia coli PAZ505H8101 by microdilution method; type: functional; method in brief: as §1
Escherichia coli [8] = assay: Antibacterial activity against ANT2''-IA expressing Escherichia coli L8058.1 by microdilution method; type: functional; method in brief: as §1
[9] = Cytotoxicity against mouse J774 cells assessed as cell viability at 10 uM after 24 hrs by MTT assay relative to control; type: toxicity, cell-based; settings: J774 cells, read-out: Activity
Method in brief: (§3)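 Murine J774 macrophages exposed 24 h to 10 or 30 μM compound, then 1 h with 0.2 mg/mL MTT; reaction stopped with DMSO, OD read at 570 nm as metabolic-activity viability. Number of independent experiments given per value.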

Escherichia coli [10] = assay: microbe, parasite or virus in culture; settings: ATCC 25922
Pseudomonas aeruginosa [11] = assay: Antibacterial activity against Pseudomonas aeruginosa ATCC 27853 by microdilution method; type: functional; method in brief: as §1
[12] = Cytotoxicity against mouse J774 cells assessed as cell viability at 30 uM after 24 hrs by MTT assay relative to control; type: toxicity, cell-based; settings: J774 cells, read-out: Activity; method in brief: as §3
Acinetobacter lwoffii [13] = assay: Antibacterial activity against Acinetobacter lwoffii ATCC 17925 by microdilution method; type: functional; method in brief: as §1
Pseudomonas aeruginosa [14] = assay: Antibacterial activity against MexXY expressing Pseudomonas aeruginosa PA22 by microdilution method; type: functional; method in brief: as §1
Klebsiella pneumoniae = assay: Antibacterial activity against Klebsiella pneumoniae ATCC 700603 by microdilution method; type: functional; method in brief: as §1

Row | Compound | MIC (Pseudomonas aeruginosa [1]) [µg/mL] | MIC (Staphylococcus aureus [2]) [µg/mL] | MIC (Acinetobacter lwoffii [3]) [µg/mL] | MIC (Pseudomonas aeruginosa [4]) [µg/mL] | MIC (Staphylococcus aureus [5]) [µg/mL] | MIC (Staphylococcus aureus [6]) [µg/mL] | MIC (Escherichia coli [7]) [µg/mL] | MIC (Escherichia coli [8]) [µg/mL] | viability at 24 h, 10 µM [9] [%] | MIC (Escherichia coli [10]) [µg/mL] | MIC (Pseudomonas aeruginosa [11]) [µg/mL] | viability at 24 h, 30 µM [12] [%] | MIC (Acinetobacter lwoffii [13]) [µg/mL] | MIC (Pseudomonas aeruginosa [14]) [µg/mL] | MIC (Klebsiella pneumoniae) [µg/mL]
1 | CCCCCCCCCO[C@@H]1[C@@H](N)[C@@H](OC[C@H](O)CN)O[C@H](CN)[C@H]1OCCCCCCCCC | 8 (≈ 15.9 µM) | 2 (≈ 3.97 µM) | 8 (≈ 15.9 µM) | 8 (≈ 15.9 µM) | 2 (≈ 3.97 µM) | 2 (≈ 3.97 µM) | 4 (≈ 7.94 µM) | 4 (≈ 7.94 µM) | 88 | 4 (≈ 7.94 µM) | 8 (≈ 15.9 µM) | 14.4 | 2 (≈ 3.97 µM) | 8 (≈ 15.9 µM) | 8 to 16 (≈ 15.9 to 31.8 µM)
2 | CCCCCCCCCO[C@@H]1[C@@H](N)[C@@H](OCC(O)CNCCCO)O[C@H](CN)[C@H]1OCCCCCCCCC (mixture of isomers) | 8 | 1 to 2 | 8 | 8 | 2 | 1 to 2 | 4 | 4 | 89.9 | 4 to 8 | 8 | 13.7 | 1 | 8 | 8 to 16
3 | NC[C@H]1O[C@H](O[C@H]2[C@H](O)[C@@H](O[C@H]3O[C@H](CO)[C@@H](O)[C@H](N)[C@H]3O)[C@H](N)C[C@@H]2N)[C@H](N)C[C@@H]1O [TOBRAMYCIN] | 128 (≈ 274 µM) | 64 (≈ 137 µM) | 0.5 to 1 (≈ 1.07 to 2.14 µM) | < 0.25 | 0.25 (≈ 0.535 µM) | 0.5 (≈ 1.07 µM) | 32 (≈ 68.4 µM) | 64 (≈ 137 µM) | 99.7 | 1 (≈ 2.14 µM) | < 0.25 | 83.2 | < 0.25 | 0.5 (≈ 1.07 µM) | 4 to 8 (≈ 8.56 to 17.1 µM)
4 | CCCCCCCCCO[C@@H]1[C@@H](N)[C@@H](OCC(O)CNCCN)O[C@H](CN)[C@H]1OCCCCCCCCC (mixture of isomers) | 4 to 8 | 2 | 16 to 32 | 8 | 2 | 2 | 4 to 8 | 4 to 8 | 87.5 | 8 | 8 | 53 | 2 | 4 to 8 | 8 to 16
5 | NCC[C@H](O)C(=O)N[C@@H]1C[C@H](N)[C@@H](O[C@H]2O[C@H](CN)[C@@H](O)[C@H](O)[C@H]2O)[C@H](O)[C@H]1O[C@H]1O[C@H](CO)[C@@H](O)[C@H](N)[C@H]1O [AMIKACIN] | 8 (≈ 13.7 µM) | 8 to 16 (≈ 13.7 to 27.3 µM) | 128 (≈ 219 µM) | 1 (≈ 1.71 µM) | 4 (≈ 6.83 µM) | 2 (≈ 3.42 µM) | 64 (≈ 109 µM) | 2 (≈ 3.42 µM) | 81.2 | 4 (≈ 6.83 µM) | 2 to 4 (≈ 3.42 to 6.83 µM) | 92 | < 0.25 | 8 (≈ 13.7 µM) | 1 (≈ 1.71 µM)
6 | NC[C@@H]1O[C@H](O[C@H]2[C@@H](O)[C@H](O[C@@H]3[C@@H](O)[C@H](N)C[C@H](N)[C@H]3O[C@H]3O[C@H](CN)[C@@H](O)[C@H](O)[C@H]3N)O[C@@H]2CO)[C@H](N)[C@@H](O)[C@@H]1O [FRAMYCETIN] | 128 (≈ 208 µM) | > 128 | 64 to 128 (≈ 104 to 208 µM) | 2 (≈ 3.25 µM) | 1 to 2 (≈ 1.63 to 3.25 µM) | 0.5 (≈ 0.813 µM) | 4 (≈ 6.51 µM) | 1 (≈ 1.63 µM) | 87.3 | 2 (≈ 3.25 µM) | 64 (≈ 104 µM) | 69.8 | < 0.25 | 32 to 64 (≈ 52.1 to 104 µM) | 4 to 8 (≈ 6.51 to 13 µM)
7 | CCCCCCCCCO[C@@H]1[C@@H](N)[C@@H](OCC(O)CO)O[C@H](CN)[C@H]1OCCCCCCCCC (mixture of isomers) | 64 | 2 | 8 | 64 | 2 | 2 | 16 | 8 | 89.7 | 8 | 64 | 8.8 | 1 | 64 | 64
8 | NC[C@H]1O[C@H](O[C@H]2[C@H](O)[C@@H](O)[C@H](N)C[C@@H]2N)[C@H](N)[C@@H](OCc2ccc3ccccc3c2)[C@@H]1OCc1ccc2ccccc2c1 | 128 (≈ 212 µM) | 4 to 8 (≈ 6.64 to 13.3 µM) | > 128 | 2 to 4 (≈ 3.32 to 6.64 µM) | 2 to 4 (≈ 3.32 to 6.64 µM) | 2 to 4 (≈ 3.32 to 6.64 µM) | 8 to 16 (≈ 13.3 to 26.5 µM) | 16 to 32 (≈ 26.5 to 53.1 µM) | 79.1 | 16 to 32 (≈ 26.5 to 53.1 µM) | 16 (≈ 26.5 µM) |  | 4 (≈ 6.64 µM) | 128 (≈ 212 µM) | > 128
9 | CCCCCCCCCO[C@@H]1[C@@H](N)[C@@H](OC[C@H](O)CN=[N+]=[N-])O[C@H](CN)[C@H]1OCCCCCCCCC | > 128 | 2 (≈ 3.78 µM) | > 128 | > 128 | 2 (≈ 3.78 µM) | 2 (≈ 3.78 µM) | > 128 | > 128 | 62.2 | 32 (≈ 60.4 µM) | > 128 | 5.9 | 4 (≈ 7.55 µM) | 128 (≈ 242 µM) | > 128
10 | CCCCCCCCCO[C@@H]1[C@@H](N)[C@@H](OCC(O)CNCCO)O[C@H](CN)[C@H]1OCCCCCCCCC (mixture of isomers) | 8 | 1 to 2 | 4 to 8 | 8 | 4 | 1 to 2 | 8 | 4 to 8 | 99.1 | 4 to 8 | 8 | 10.1 | 2 | 8 | 8
11 | NC[C@H]1O[C@H](O[C@H]2[C@H](O)[C@@H](O)[C@H](N)C[C@@H]2N)[C@H](N)[C@@H](O)[C@@H]1O [NEAMINE] | > 128 | > 128 | > 128 | 64 (≈ 199 µM) | 16 to 32 (≈ 49.6 to 99.3 µM) | 8 (≈ 24.8 µM) | > 128 | 32 (≈ 99.3 µM) | 94.8 | 32 (≈ 99.3 µM) | > 128 | 84.4 | 0.5 (≈ 1.55 µM) | > 128 | 32 (≈ 99.3 µM)
12 | GENTAMICIN | > 128 | 1 | 2 | < 0.25 | 0.25 to 0.5 |  | 1 | 64 |  |  | 1 |  | < 0.25 | 4 | 4 to 8
